Source: ChEMBL document CHEMBL4152290, “1H-Benzo[d]imidazoles and 3,4-dihydroquinazolin-4-ones: Design, synthesis and antitubercular activity” (Eur J Med Chem, 2018)

Legend:
[1] = species on record: Danio rerio; assay: Toxicity in Zebrafish AB embryos assessed as morphological alteration by measuring effect on surface area of eyes at 3 to 20 uM measured at 2 to 5 days post fertilization by stereomicroscopic method; type: organism-based; conditions: in vivo
In short: (§1)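 AB embryos are treated from 2 hpf to 5 dpf at 3.0, 15.0 and 20.0 µM in fish water with 1% DMSO, at 28 °C. Controls are fish water and 1% DMSO. Larvae are photographed under a stereomicroscope (3×) at 2 and 5 dpf, n = 30. Body length (µm), ocular distance (µm) and eye surface area (µm²) are measured from the images.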

[2] = Stability of the compound in PBS containing 10% DMSO at 37 degC measured after 24 hrs by HPLC analysis; type: physicochemical; conditions: for remaining at 24 h: PBS containing 10% DMSO, read-out: Stability
[3] = Selectivity index, ratio of cytotoxic concentration for human HaCaT cells by neutral red uptake assay to MIC for Mycobacterium tuberculosis H37Rv ATCC 27294; type: toxicity; conditions: read-out: Selectivity Index
[4] = Stability of the compound in PBS containing 10% DMSO at 25 degC measured after 6 hrs by HPLC analysis; type: physicochemical; conditions: buffer
[5] = species on record: Danio rerio; assay: Cardiotoxicity in Zebrafish AB embryos assessed as heart beat rate at 3 uM measured at 5 days post fertilization by stereomicroscopic method (reference value: 148.1 to 158.2 bpm); type: organism-based; conditions: in vivo, 120 h
[6] = species on record: Danio rerio; assay: Toxicity in Zebrafish AB embryos assessed as morphological alteration by measuring effect on ocular distance at 3 to 20 uM measured at 2 to 5 days post fertilization by stereomicroscopic method; type: organism-based; conditions: in vivo; in short: as §1
[7] = Stability of the compound in PBS containing 10% DMSO at 25 degC measured after 3 hrs by HPLC analysis; type: physicochemical; conditions: buffer
[8] = Stability of the compound in PBS containing 10% DMSO at 37 degC measured after 6 hrs by HPLC analysis; type: physicochemical; conditions: read-out: Stability
[9] = Stability of the compound in PBS containing 10% DMSO at 37 degC measured after 12 hrs by HPLC analysis; type: physicochemical; conditions: read-out: Stability
[10] = Selectivity index, ratio of cytotoxic concentration for African green monkey Vero cells by neutral red uptake assay to MIC for Mycobacterium tuberculosis H37Rv ATCC 27294; type: toxicity; conditions: read-out: Selectivity Index
[11] = species on record: Danio rerio; assay: Toxicity in Zebrafish AB embryos assessed as morphological alteration by measuring effect on body length of larvae at 3 to 20 uM measured at 2 to 5 days post fertilization by stereomicroscopic method; type: organism-based; conditions: in vivo; in short: as §1
[12] = species on record: Danio rerio; assay: Toxicity in Zebrafish AB embryos assessed as morphological alteration by measuring effect on body length of larvae at 20 uM measured at 2 to 5 days post fertilization by stereomicroscopic method; type: organism-based; conditions: in vivo; in short: as §1

| Compound | Activity [1] | Stability ([2]; buffer, 24 h) | selectivity ratio [3] | Stability [4] | Activity [5] | Activity [6] | Stability [7] | remaining at 6 h [8] | remaining at 12 h [9] | selectivity ratio [10] | Activity [11] | remaining at 24 h [2] | Activity [12] |
| --- | --- | --- | --- | --- | --- | --- | --- | --- | --- | --- | --- | --- | --- |
| O=C(CSc1nc2ccccc2c(=O)[nH]1)NC1CCCCC1 | Non-Toxic | 127% | ≤ 32 | 100% | 162.8 bpm | Non-Toxic | 108% | 111% | 120% | ≤ 32 | Non-Toxic |  |  |
| CC1CCC(NC(=O)CSc2nc3ccccc3c(=O)[nH]2)CC1 (configuration not stated) | Non-Toxic |  | ≤ 32 | 97% | 147.7 bpm | Non-Toxic | 97% | 59% | 70% | ≤ 32 | Non-Toxic | 43% |  |
| CC1CCCCC1NC(=O)CSc1nc2ccccc2c(=O)[nH]1 (configuration not stated) | Non-Toxic |  | ≤ 32 | 122% | 162.6 bpm | Non-Toxic | 128% | 75% | 70% | ≤ 32 | Non-Toxic | 81% |  |
| C[C@H]1CC[C@H](NC(=O)CSc2nc3ccccc3c(=O)[nH]2)CC1 | Non-Toxic |  | ≤ 32 | 67% | 149.2 bpm | Non-Toxic | 76% | 87% | 70% | ≤ 32 |  | 51% | Toxic |
| O=C(CSc1nc2ccccc2c(=O)[nH]1)NC1CCCCCC1 | Non-Toxic |  | ≤ 32 | 90% | 160.1 bpm | Non-Toxic | 80% | 67% | 81% | ≤ 32 | Non-Toxic | 66% |  |
| CC1CCCC(NC(=O)CSc2nc3ccccc3c(=O)[nH]2)C1 (configuration not stated) | Non-Toxic |  | ≤ 32 | 102% | 157.2 bpm | Non-Toxic | 101% | 101% | 100% | ≤ 32 | Non-Toxic | 97% |  |
| O=C(CSc1nc2ccccc2c(=O)[nH]1)NCC1CCCCC1 | Non-Toxic |  | ≤ 32 | 115% | 157.8 bpm | Non-Toxic | 103% | 109% | 111% | ≤ 32 | Non-Toxic | 104% |  |
